High-throughput results as filed in PubChem.
TMEM16A act: activates or potentiates the mouse TMEM16A chloride channel | HEK293 TMEM16A/YFP-H148Q/I152L, iodide quench fluorescence; hits give low values | B-score at 10 µM | 0.3% of 340,000 active;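 active = fluorescence-ratio B-score plate-corrected deviation score at least 3 library SD below zero, with starting fluorescence score within 5 deviations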;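 also: channel opened by trigger with iodide after compound preincubation; score built on the fluorescence ratio of max minus min over baseline; more negative score means more quench and so TMEM16A activation or potentiation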
Hep lipid drop: hepatic lipid droplet formation modulation; 0.4% of 240,000 active; AML12 mouse hepatocytes, oleate lipid droplets, BODIPY imaging; inhibition, % at 6.5 µM;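 active = lipid droplet intensity inhibited by at least 50%, with more than 500 cells counted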
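Assay system: AML12 hepatocytes (mouse) / Also added: 100 µM oleic acid challenge / Times: overnight treatment with compound plus oleate / Detection: high-content imaging of BODIPY-stained droplets and DAPI nuclei / Evaluation: % inhibition of lipid droplet signal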
ANO1 block: mouse TMEM16A channel inhibition, primary screen; Q8BHY3; normalized B-score (activity score, 25-100; higher = stronger inhibition) at 10 µM; HEK293 TMEM16A/YFP iodide influx fluorescence, ionomycin; 1.2% of 310,000 active;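 active = ratio plate-corrected score three or more library SD toward inhibition, starting fluorescence score within five deviations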;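 also: score derived from kinetic fluorescence span divided by baseline fluorescence per well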
CHOP inh: CHOP inhibition in unfolded protein response | CHO-K1 CHOP-promoter luciferase, tunicamycin-induced, 15-18 h | 3.8% of 220,000 active | inhibition, % at 10 µM | AID 2732;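 active = compounds that reduced the stress-induced luciferase reporter signal by more than about 70% of percent inhibition, limit read from the data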
XBP1 UPR activ: activators of adaptive arm of unfolded protein response (XBP1) | CHO-XBP1 luciferase reporter, IRE1-XBP1 UPR activation, luminescence; percent of tunicamycin response, DMSO as zero | 0.33% of 330,000 active | activation, % at 20 µM;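 active = versus positive control, 20 µM dose yields 30% or more activation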
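Material: IRE1-XBP1 luciferase reporter CHO line / Quantity: one thousand reporter cells per well / Buffer or medium: F12 with 10% serum / Compound: 20 µM single concentration, DMSO 1% / Times: 6 h treatment, 37 °C / Detection: Steady-Glo luciferase glow luminescence, 10 min after reagent addition / Benchmarks: tunicamycin high, DMSO low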
UPR CHOP act: activators of apoptotic arm of unfolded protein response (CHOP); CHO-CHOP luciferase reporter, UPR activation, luminescence; percent of tunicamycin response over DMSO baseline; activation, % at 10 µM; 0.34% of 330,000 active; AID 449763;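 active = at 10 µM dose, activation of 40% or more, normalized to positive control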
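System: CHO CHOP reporter cells. Amount: 500 cells per well. Buffer or medium: F12 medium, 10% FBS. Compound dosing: one dose, 10 µM in 0.5% DMSO. Incubation: 6 h compound exposure at 37 °C after overnight seeding. Technique: Steady-Glo luciferase luminescence. Benchmarks: tunicamycin and DMSO controls.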
CHOP inh conf: confirmation of CHOP induction inhibitors. shares compounds with CHOP inh. CHO-CHOP promoter luciferase reporter, tunicamycin-induced, luminescence. inhibition, % at 10 µM. 45% of 2,100 active. AID 504437;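 active = mean of three repeat readings of reporter signal inhibition above a set limit, cut at about 70% in these data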
CHOP UPR conf: apoptotic UPR (CHOP) activation, confirmed | shares compounds with UPR CHOP act | CHO-CHOP cells, CHOP-luciferase reporter luminescence; percent of tunicamycin response, DMSO as zero | activation, % at 10 µM | 64% of 1,000 active | AID 463112; in the data active = activation above about 33%
TMEM16A reconf: reconfirmed blocker of mouse TMEM16A calcium-activated chloride channel; shares compounds with ANO1 block; HEK293 TMEM16A/YFP-H148Q, iodide quench fluorescence; ionomycin added to raise cell calcium; inhibition, % at 10 µM; 39% of 2,300 active;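 active = mean duplicate percent inhibition, scaled so buffer wells are 0 and the reference blocker 100, over three buffer SD above buffer mean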
HEK293 Ca mobil: calcium mobilization counter-screen hit for TMEM16A inhibitor series; shares compounds with ANO1 block; TMEM16A/YFP HEK293, Fluo4 calcium mobilization; calcium response (% of ionomycin), % at 10 µM; 2% of 2,300 active;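 active = duplicate-averaged calcium signal over 20% of the ionomycin maximum, relative to buffer baseline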;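 also: each well's signal is peak minus trough fluorescence divided by its pre-addition baseline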
Parental YFP cnt: acts in parental YFP-HEK293 cells lacking TMEM16A, counter-screen | shares compounds with ANO1 block | iodide YFP quench, ionomycin | YFP ratio F(max-min)/F0 at 10 µM | 2,300 tested, under 10 active;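 active = yellow fluorescent protein signal ratio exceeding the buffer control mean by over 5 SD of those controls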;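 also: ratio is mean of duplicate wells from kinetic YFP trace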
ClC-1 inh: rat ClC-1 inhibition, TMEM16A specificity screen | shares compounds with ANO1 block | CHO ClC-1-YFP, iodide influx fluorescence quench; iodide control reads 0, buffer control 100 | ratio percent, % at 10 µM | 2,300 tested, under 10 active | AID 652236;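 active = duplicate-mean ratio percent above the mean of iodide-only control wells, which defines zero, plus 5 of their SD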;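 also: higher percent means stronger block of ClC-1 iodide influx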
Target sequence (P35524 whole entry, looked up): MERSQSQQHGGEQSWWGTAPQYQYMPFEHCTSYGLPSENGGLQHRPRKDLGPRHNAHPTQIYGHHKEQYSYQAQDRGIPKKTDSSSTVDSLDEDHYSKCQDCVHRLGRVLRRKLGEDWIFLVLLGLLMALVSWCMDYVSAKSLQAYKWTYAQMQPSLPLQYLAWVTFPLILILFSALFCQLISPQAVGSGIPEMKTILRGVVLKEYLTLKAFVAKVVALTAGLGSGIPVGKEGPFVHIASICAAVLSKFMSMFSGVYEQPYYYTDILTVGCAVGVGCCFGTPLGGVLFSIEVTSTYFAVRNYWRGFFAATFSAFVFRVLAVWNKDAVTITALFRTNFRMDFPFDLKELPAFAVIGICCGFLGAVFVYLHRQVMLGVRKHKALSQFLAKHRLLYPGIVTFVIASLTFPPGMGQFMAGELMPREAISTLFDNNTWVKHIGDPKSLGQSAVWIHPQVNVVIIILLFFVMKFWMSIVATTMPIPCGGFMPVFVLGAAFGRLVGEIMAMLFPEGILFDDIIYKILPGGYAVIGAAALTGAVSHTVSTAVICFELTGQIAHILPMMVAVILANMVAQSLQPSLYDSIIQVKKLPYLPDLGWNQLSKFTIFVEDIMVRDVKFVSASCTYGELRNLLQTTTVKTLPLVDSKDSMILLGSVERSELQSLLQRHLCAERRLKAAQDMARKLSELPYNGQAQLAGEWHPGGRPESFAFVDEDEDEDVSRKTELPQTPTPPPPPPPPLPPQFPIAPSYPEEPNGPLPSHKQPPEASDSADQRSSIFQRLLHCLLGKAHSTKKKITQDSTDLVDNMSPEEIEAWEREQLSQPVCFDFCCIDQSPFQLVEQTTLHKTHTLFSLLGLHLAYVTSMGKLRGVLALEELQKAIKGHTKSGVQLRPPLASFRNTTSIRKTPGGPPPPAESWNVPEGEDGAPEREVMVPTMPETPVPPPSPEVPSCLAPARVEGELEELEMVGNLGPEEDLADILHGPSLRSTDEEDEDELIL
Hits are given with their value. The list is not random: actives were taken first. Their share in the collection is about 4.2%.

What do the screens show for `O=C(Nc1nnc(-c2ccccc2Cl)o1)c1nc2ccccc2s1`?
TMEM16A act: inactive; Hep lipid drop: inactive; ANO1 block: 100; CHOP inh: 98.8; XBP1 UPR activ: inactive; UPR CHOP act: inactive; CHOP inh conf: inactive; TMEM16A reconf: inactive; HEK293 Ca mobil: inactive; Parental YFP cnt: inactive; ClC-1 inh: inactive

What do the screens show for `O=C1c2ccccc2C(=O)c2c1cccc2-n1nnc2ccccc21`?
TMEM16A act: inactive; Hep lipid drop: inactive; ANO1 block: inactive; CHOP inh: inactive; XBP1 UPR activ: inactive; UPR CHOP act: inactive

How did CCN(CC)c1ccc(C(=O)Nn2cnc3ccccc3c2=O)cc1 do in these assays?
TMEM16A act: inactive; Hep lipid drop: inactive; ANO1 block: inactive; XBP1 UPR activ: inactive; UPR CHOP act: inactive

Results for CC1(C)CC(=O)C2=C(C1)OC1=C(C(=O)CC(C)(C)C1)C2c1ccc(O)cc1O ?
TMEM16A act: inactive; ANO1 block: inactive; XBP1 UPR activ: inactive; UPR CHOP act: 207.7; CHOP inh conf: inactive; CHOP UPR conf: inactive; TMEM16A reconf: inactive; HEK293 Ca mobil: inactive; Parental YFP cnt: inactive; ClC-1 inh: inactive

Results for COc1ccc(NS(=O)(=O)c2ccc3oc4ccccc4c3c2)cn1 ?
TMEM16A act: inactive; Hep lipid drop: inactive; ANO1 block: 25; CHOP inh: 97.1; XBP1 UPR activ: inactive; UPR CHOP act: inactive; CHOP inh conf: inactive; TMEM16A reconf: inactive; HEK293 Ca mobil: inactive; Parental YFP cnt: inactive; ClC-1 inh: inactive

How did NC(=O)CC(NC(=O)Cc1ccc(Br)cc1)c1ccc(N2CCCCCCC2)c([N+](=O)[O-])c1 (stereo not given) do in these assays?
TMEM16A act: inactive; Hep lipid drop: inactive; ANO1 block: inactive; XBP1 UPR activ: inactive; UPR CHOP act: inactive

Results for Cc1cc(-c2ccc(C(C)C)c(S(=O)(=O)N3CCC(C)CC3)c2)on1 ?
TMEM16A act: inactive; Hep lipid drop: inactive; ANO1 block: inactive; XBP1 UPR activ: inactive; UPR CHOP act: inactive

Results for Cc1cc(/C=N/n2cnnc2)c(C)n1-c1ccc(OCc2ccc(F)cc2)cc1 ?
TMEM16A act: inactive; ANO1 block: 100; XBP1 UPR activ: inactive; UPR CHOP act: inactive; CHOP inh conf: 110.8; TMEM16A reconf: inactive; HEK293 Ca mobil: inactive; Parental YFP cnt: inactive; ClC-1 inh: inactive

What do the screens show for `Cc1ccc(S(=O)(=O)N2CCN(C(=O)COC(=O)/C=C/c3ccc(OC(F)F)cc3)CC2)cc1`?
TMEM16A act: inactive

Results for C=C(C)C1Cc2c(C)nn(-c3cccc4ccccc34)c2C1 (stereo not given) ?
TMEM16A act: inactive; Hep lipid drop: inactive; ANO1 block: 25; CHOP inh: 101.3; XBP1 UPR activ: inactive; UPR CHOP act: inactive; CHOP inh conf: inactive; TMEM16A reconf: 46.0%; HEK293 Ca mobil: inactive; Parental YFP cnt: inactive; ClC-1 inh: inactive

What do the screens show for `Cc1cc(N)ncc1[N+](=O)[O-]`?
TMEM16A act: inactive

What do the screens show for `O=C(COC(=O)c1cccc(NC(=O)c2ccco2)c1)c1ccc(Br)cc1`?
TMEM16A act: inactive; ANO1 block: 100; CHOP inh: 105.3; XBP1 UPR activ: inactive; UPR CHOP act: inactive; CHOP inh conf: inactive; TMEM16A reconf: inactive; HEK293 Ca mobil: inactive; Parental YFP cnt: inactive; ClC-1 inh: inactive

What do the screens show for `CC(C)Oc1cc(NC(=O)CS(=O)CC(=O)Nc2cccc(C(F)(F)F)c2)c(Cl)cc1Cl` (stereo not given)?
TMEM16A act: inactive; ANO1 block: 100; CHOP inh: 107.3; XBP1 UPR activ: inactive; UPR CHOP act: inactive; CHOP inh conf: 120.1; TMEM16A reconf: inactive; HEK293 Ca mobil: inactive; Parental YFP cnt: inactive; ClC-1 inh: inactive

Results for C=CCn1c(-c2ccccc2)cc(SC)c(C#N)c1=O ?
TMEM16A act: inactive; Hep lipid drop: inactive; ANO1 block: inactive; CHOP inh: inactive; XBP1 UPR activ: inactive; UPR CHOP act: inactive

Results for N#CC1=C(N)N2C(=C(C#N)C1c1ccc(Br)cc1)Nc1ccccc12 (stereo not given) ?
Hep lipid drop: inactive; ANO1 block: 25; CHOP inh: 105.5; XBP1 UPR activ: inactive; UPR CHOP act: inactive; CHOP inh conf: 94.4; TMEM16A reconf: 16.5%; HEK293 Ca mobil: inactive; Parental YFP cnt: inactive; ClC-1 inh: inactive

What do the screens show for `C/C(=N\NC(=O)c1cc(-c2ccc(C)s2)[nH]n1)c1ccco1`?
TMEM16A act: inactive; Hep lipid drop: inactive; ANO1 block: inactive; CHOP inh: inactive; XBP1 UPR activ: inactive; UPR CHOP act: inactive

Results for CCOc1ccc(CCNC(=O)c2cc([N+](=O)[O-])ccc2N2CCOCC2)cc1OCC ?
TMEM16A act: inactive; Hep lipid drop: inactive; ANO1 block: inactive; XBP1 UPR activ: inactive; UPR CHOP act: inactive

Results for CN1CCN(/N=C/c2ccc(N(c3ccccc3)c3ccccc3)cc2)CC1 ?
TMEM16A act: inactive; Hep lipid drop: inactive; ANO1 block: 100; CHOP inh: 105.2; XBP1 UPR activ: inactive; UPR CHOP act: inactive; CHOP inh conf: inactive; TMEM16A reconf: 31.5%; HEK293 Ca mobil: inactive; Parental YFP cnt: inactive; ClC-1 inh: inactive

What do the screens show for `CC(OC(=O)CNC(=O)C12CC3CC(CC(C3)C1)C2)C(=O)Nc1ncc(Cl)cc1Cl` (stereo not given)?
TMEM16A act: inactive; Hep lipid drop: inactive; ANO1 block: inactive; CHOP inh: inactive; XBP1 UPR activ: inactive; UPR CHOP act: inactive
